# Measured values reported in ChEMBL document CHEMBL1122643, “Alpha-adrenoreceptor reagents. 2. Effects of modification of the 1,4-benzodioxan ring system on alpha-adrenoreceptor activity” (J Med Chem, 1984).
# The source made the active and inactive calls. No cut-off for these calls is given here.
# Legend:
# [1] = target: T1, Alpha-2 adrenergic receptor (Mus musculus) (UniProt P30545+Q01338+Q01337); assay: Presynaptic alpha-2 adrenergic receptor from mouse vas deferens agonistic activity relative to clonidine = 1.; type: functional, tissue-based
# In short: (§1)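 Isolated tissue agonist test, potency compared directly with the standard in the same experiment. Standard dose-response curves were run before and after the test compound's curve. Rat anococcygeus (male Sprague-Dawley, 200-250 g; Krebs, 30 °C, 95% O2/5% CO2) was compared with phenylephrine. Field-stimulated mouse vas deferens (0.1 Hz, Mg-free Krebs, 30 °C) was compared with clonidine.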
# [2] = target: T1, Alpha-2 adrenergic receptor (Mus musculus); assay: Ability to antagonize the inhibitory effect of clonidine on the mouse vas deferens is the presynaptic alpha-2 adrenergic receptor antagonist potency relative to idazoxan = 1.; type: functional, tissue-based
# In short: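 Male adult mouse vasa deferentia (MFI >30 g), 0.5 g initial tension, Mg-free Krebs, 30 °C, 95% O2/5% CO2. Field stimulation at 0.1 Hz, 3-ms pulses, 100-140 V set to give ~100-mg twitch, recorded isometrically.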
# [3] = target: T2, Adrenergic receptor alpha-1 (Rattus norvegicus) (UniProt P15823+P23944+P43140); assay: In vitro inhibition of the contractile effect of phenylephrine on the isolated rat anococcygeus; potency relative to idazoxan; Inactive.; type: functional
# [4] = target: T2, Adrenergic receptor alpha-1 (Rattus norvegicus); assay: Post-synaptic alpha-1 adrenergic receptor (rat anococcygeus) agonistic activity relative to phenylephrine; type: functional; in short: as §1
# [5] = target: T2, Adrenergic receptor alpha-1 (Rattus norvegicus); assay: In vitro inhibition of the contractile effect of phenylephrine on the isolated rat anococcygeus; potency relative to idazoxan.; type: functional
# [6] = Selectivity between pre- and post-synaptic sites of action.; type: functional
# [7] = target: T2, Adrenergic receptor alpha-1 (Rattus norvegicus); assay: Post-synaptic alpha-1 adrenergic receptor (rat anococcygeus) agonistic activity relative to phenylephrine; Inactive; type: functional; in short: as §1
# [8] = target: T2, Adrenergic receptor alpha-1 (Rattus norvegicus); assay: Agonism at Alpha-1 adrenoceptor determined in rat anococcygeus preparation; Inactive.; type: functional; in short: as §1
# [9] = target: T3, Adrenergic receptor alpha-1 (Rattus norvegicus, UniProt P15823+P23944+P43140); assay: Alpha-1 adrenergic receptor […] in rat anococcygeus assay; type: functional; in short: as §1
# T3 sequence (P15823 whole entry): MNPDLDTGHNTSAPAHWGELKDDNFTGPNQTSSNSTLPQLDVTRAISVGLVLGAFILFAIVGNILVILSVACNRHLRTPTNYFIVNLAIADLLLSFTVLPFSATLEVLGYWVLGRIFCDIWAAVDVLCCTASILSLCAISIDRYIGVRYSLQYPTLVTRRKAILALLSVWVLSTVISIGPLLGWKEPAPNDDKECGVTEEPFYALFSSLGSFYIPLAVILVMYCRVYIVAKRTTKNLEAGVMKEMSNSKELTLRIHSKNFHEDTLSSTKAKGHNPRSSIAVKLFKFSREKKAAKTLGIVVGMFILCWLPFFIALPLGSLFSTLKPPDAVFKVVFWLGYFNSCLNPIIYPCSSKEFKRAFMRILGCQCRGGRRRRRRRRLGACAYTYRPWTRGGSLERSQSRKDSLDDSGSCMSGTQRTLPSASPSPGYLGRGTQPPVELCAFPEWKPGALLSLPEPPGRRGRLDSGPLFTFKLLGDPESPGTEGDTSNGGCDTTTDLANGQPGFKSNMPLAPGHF
# T3 sequence (P23944 whole entry): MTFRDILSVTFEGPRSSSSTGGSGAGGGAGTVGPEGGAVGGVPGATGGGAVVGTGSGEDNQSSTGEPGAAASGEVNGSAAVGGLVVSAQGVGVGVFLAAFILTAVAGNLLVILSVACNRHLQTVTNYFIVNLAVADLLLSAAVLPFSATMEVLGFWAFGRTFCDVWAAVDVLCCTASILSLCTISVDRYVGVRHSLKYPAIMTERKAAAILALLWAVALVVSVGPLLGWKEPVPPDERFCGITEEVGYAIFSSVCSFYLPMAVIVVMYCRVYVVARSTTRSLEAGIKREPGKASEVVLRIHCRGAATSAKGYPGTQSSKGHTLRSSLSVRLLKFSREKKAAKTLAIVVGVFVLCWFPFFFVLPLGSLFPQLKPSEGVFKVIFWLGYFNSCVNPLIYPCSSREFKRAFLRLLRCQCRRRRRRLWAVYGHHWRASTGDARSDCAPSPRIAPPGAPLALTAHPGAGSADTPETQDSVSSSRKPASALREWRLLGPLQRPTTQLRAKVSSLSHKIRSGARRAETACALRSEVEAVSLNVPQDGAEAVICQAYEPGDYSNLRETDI
# T3 sequence (P43140 whole entry): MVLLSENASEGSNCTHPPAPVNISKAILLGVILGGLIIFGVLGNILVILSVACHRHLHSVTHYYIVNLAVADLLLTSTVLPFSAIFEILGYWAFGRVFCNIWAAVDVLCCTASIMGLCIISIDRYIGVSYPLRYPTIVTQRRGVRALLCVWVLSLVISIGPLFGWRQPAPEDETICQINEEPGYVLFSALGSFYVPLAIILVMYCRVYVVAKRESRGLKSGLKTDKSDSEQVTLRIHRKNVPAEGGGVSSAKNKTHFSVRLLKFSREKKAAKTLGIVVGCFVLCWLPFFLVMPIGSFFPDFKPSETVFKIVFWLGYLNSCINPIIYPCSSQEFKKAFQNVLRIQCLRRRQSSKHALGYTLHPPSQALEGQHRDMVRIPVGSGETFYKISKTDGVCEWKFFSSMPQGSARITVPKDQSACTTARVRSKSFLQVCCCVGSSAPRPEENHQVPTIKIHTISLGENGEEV
# [10] = Ratio of agonist potencies against alpha2 and alpha-1 adrenoceptors; type: functional
# [11] = target: T4, Alpha-2 adrenergic receptor (Mus musculus, UniProt P30545+Q01338+Q01337); assay: Alpha-2 adrenergic receptor […] in mouse vas deferens relative to clonidine; type: functional, tissue-based; in short: as §1
# T4 sequence (P30545 whole entry): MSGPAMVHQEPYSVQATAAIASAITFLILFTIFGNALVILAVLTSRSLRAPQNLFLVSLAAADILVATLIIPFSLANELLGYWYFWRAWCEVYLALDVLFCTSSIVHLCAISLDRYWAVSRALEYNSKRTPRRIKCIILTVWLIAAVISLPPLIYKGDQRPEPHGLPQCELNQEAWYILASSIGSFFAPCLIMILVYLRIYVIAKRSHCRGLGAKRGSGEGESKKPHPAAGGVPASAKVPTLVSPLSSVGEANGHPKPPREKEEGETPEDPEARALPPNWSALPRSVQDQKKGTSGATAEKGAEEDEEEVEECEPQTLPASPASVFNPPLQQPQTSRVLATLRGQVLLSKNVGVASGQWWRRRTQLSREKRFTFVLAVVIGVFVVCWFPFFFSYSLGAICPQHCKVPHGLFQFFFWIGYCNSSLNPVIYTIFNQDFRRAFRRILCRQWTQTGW
# T4 sequence (Q01338 whole entry): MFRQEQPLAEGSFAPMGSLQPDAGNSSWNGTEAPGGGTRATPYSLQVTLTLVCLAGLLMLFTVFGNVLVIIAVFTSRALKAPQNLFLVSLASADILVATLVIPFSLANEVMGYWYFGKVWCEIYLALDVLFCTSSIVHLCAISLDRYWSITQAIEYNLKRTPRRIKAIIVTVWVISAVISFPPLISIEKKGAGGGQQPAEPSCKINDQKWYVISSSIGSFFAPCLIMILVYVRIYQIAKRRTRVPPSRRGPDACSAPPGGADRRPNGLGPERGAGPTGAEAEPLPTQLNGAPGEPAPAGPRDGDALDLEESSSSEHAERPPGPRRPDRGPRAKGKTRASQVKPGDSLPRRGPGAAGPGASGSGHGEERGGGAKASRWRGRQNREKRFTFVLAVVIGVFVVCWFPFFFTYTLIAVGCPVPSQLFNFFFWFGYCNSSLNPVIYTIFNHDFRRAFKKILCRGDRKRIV
# T4 sequence (Q01337 whole entry): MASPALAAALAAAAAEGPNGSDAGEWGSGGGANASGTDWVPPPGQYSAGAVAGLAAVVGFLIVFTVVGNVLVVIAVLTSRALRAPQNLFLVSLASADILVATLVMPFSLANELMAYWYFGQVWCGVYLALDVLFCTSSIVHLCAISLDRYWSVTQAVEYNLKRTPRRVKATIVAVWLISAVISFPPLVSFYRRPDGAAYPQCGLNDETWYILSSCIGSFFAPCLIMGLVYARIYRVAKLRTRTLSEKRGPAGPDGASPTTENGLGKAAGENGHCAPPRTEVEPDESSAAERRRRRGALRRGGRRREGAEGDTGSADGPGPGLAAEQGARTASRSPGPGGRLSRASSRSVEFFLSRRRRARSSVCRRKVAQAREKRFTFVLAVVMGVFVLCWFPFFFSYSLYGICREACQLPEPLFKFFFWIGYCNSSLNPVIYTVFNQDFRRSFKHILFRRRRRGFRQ
# [12] = target: T1, Alpha-2 adrenergic receptor (Mus musculus); assay: Presynaptic alpha-2 adrenergic receptor agonistic activity in mouse vas deferens relative to clonidine; type: functional, tissue-based; in short: as §1
# [13] = target: T4, Alpha-2 adrenergic receptor; assay: Alpha-2 adrenergic receptor […] in mouse vas deferens assay compared to clonidine; type: functional, tissue-based; in short: as §1
# [14] = target: T1, Alpha-2 adrenergic receptor (Mus musculus); assay: Inhibition of alpha-2 adrenergic receptor; type: functional
# [15] = target: T1, Alpha-2 adrenergic receptor (Mus musculus); assay: Presynaptic alpha-2 adrenergic receptor agonist activity in isolated mouse vas deferens; type: functional, tissue-based
# In short: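 Vasa deferentia from adult male MFI mice (>30 g) were held at 0.5 g initial tension in Mg-free Krebs solution at 30 °C, gassed with 95% O2/5% CO2. Tissues were field-stimulated at 0.1 Hz with 3-ms pulses, with voltage (100-140 V) set for about 100-mg twitches, recorded isometrically. Potency was expressed relative to the standard, run before and after each analogue curve in the same tissue.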
IC40 [14] [nM],pD2 [15],Compound,Agonist potency [1],Antagonist potency [2],Antagonist potency [3],Agonist potency [4],Antagonist potency [5],Ratio [6],Agonist potency [7],Agonist potency [8],pA2 [9],Selectivity ratio [10],pA2 [11],Agonist potency [12],pA2 [13]
–,–,Cc1cc(Cl)cc2c1OC(C1=NCCN1)C2 (centres undefined),inactive,0.5,inactive,1,–,–,–,–,–,–,–,–,–
–,–,COc1ccc2c(c1)CC(C1=NCCN1)O2 (centres undefined),inactive,0.12,–,–,0.023,5.2,inactive,–,–,–,–,–,–
–,–,Cl.Clc1ccc2c(c1)CC(C1=NCCN1)O2 (centres undefined),inactive,0.53,–,–,0.35,1.5,–,inactive,7.05,5.6,7.8,–,–
–,–,CCC1(C2=NCCN2)Cc2ccccc2O1.Cl (centres undefined) [EFAROXAN HYDROCHLORIDE],inactive,1.8,–,–,0.3,6,–,inactive,5.91,258,8.32,–,–
–,–,CC1(C2=NCCN2)Cc2ccccc2O1 (centres undefined),–,0.25,–,–,0.35,0.71,inactive,–,–,–,–,0.002,–
–,–,CCCC1(C2=NCCN2)Cc2ccccc2O1.Cl (centres undefined),inactive,1.9,–,–,1,1.9,–,inactive,6.39,175,8.63,–,–
–,–,Cl.c1ccc2c(c1)OCC(C1=NCCN1)O2 (centres undefined) [IDAZOXAN HYDROCHLORIDE],–,–,–,–,–,–,–,–,–,–,–,–,7.98
–,–,CCCCCC1(C2=NCCN2)Cc2ccccc2O1.Cl (centres undefined),inactive,0.44,–,–,1,0.44,–,inactive,6.47,32,7.97,–,–
3.68,8.8,Clc1cccc(Cl)c1NC1=NCCN1,–,–,–,–,–,–,–,–,–,–,–,–,–
